Source: PubChem BioAssay
An excerpt weighted towards active compounds, which were near 2.4% of everything screened.
SIAE inh: human SIAE inhibition, primary screen | Q9HAT2 | AID 1053197 | inhibition, % at 9.66 µM | SIAE FP-Rh probe binding, fluorescence polarization | actives 0.69% (n = 370,000);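 active = inhibition above a cutoff: mean of compounds within the control limits plus 3 SD of those, cut at about 17% in these data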;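 note: 0% = plate median of compound wells and 100% = probe without SIAE protein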
GASC-1 inh: blocks human GASC-1 demethylase activity. Q9H3R0. GST-JMJD2C(1-420) H3K9me3 demethylation, DELFIA europium. inhibition, % at 2.35 µM. actives 0.069% (n = 330,000). AID 2099;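 active = more than half of a compound's replicate wells show inhibition beyond 50%, single wells judged on their own value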;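 note: signal counts dimethyl H3K9 product captured on neutravidin plate; 0% = median of DMSO wells and 100% = 0.3 times that DMSO median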
ABHD4 inh: inhibitors of mouse ABHD4 | AID 720543 | purified mABHD4, FP-Rh probe fluorescence polarization | actives 0.54% (n = 370,000) | inhibition, % at 8.92 µM | Q8VD66;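 active = inhibition exceeding the mean over every tested compound plus 3 SD, cut at about 30% in these data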;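 note: 0% = plate median of compound wells and 100% = S159A mutant with DMSO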
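Material: mouse ABHD4 enzyme, wild type; Benchmarks: S159A mutant high control, sample median low control; Buffer or medium: HEPES pH 7.0, NaCl, Pluronic buffer; Signal: fluorescence polarization; Read-out: percent inhibition of probe binding, normalized to plate controls; Timing: pre-incubation 45 min, probe exposure 60 min, at 25 °C; Dosing: 8.92 µM, single dose.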
PRMT1 FP inh: blocks human protein arginine methyltransferase 1; Q99873; recombinant PRMT1, activity-based probe fluorescence polarization; inhibition, % at 2.79 µM; actives 1.3% (n = 370,000);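 active = inhibition above about 21% made by adding two undisclosed values, limit read from the data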
Target sequence (Q99873 whole entry, looked up): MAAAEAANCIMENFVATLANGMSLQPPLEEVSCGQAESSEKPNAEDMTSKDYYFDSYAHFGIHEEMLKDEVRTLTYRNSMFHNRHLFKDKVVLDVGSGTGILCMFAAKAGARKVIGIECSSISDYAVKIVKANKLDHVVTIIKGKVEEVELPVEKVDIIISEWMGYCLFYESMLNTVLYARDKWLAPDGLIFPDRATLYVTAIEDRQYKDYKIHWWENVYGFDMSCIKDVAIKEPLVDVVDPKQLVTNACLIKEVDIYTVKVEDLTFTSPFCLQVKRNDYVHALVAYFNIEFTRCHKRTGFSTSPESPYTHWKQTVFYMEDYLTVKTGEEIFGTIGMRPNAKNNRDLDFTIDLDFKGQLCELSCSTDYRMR
HTRA1 inhibitor: HTRA1 (human) protease inhibition. recombinant HTRA1, FP-rhodamine activity-based probe, fluorescence polarization. inhibition, % at 5.96 µM. actives 0.5% (n = 340,000); in the data active = inhibition above about 36%;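 note: 0% = enzyme with DMSO and 100% = wells lacking enzyme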
SIAE confirm: human SIAE inhibition, confirmation | shares compounds with SIAE inh | SIAE FP-Rh activity-based probe, fluorescence polarization | inhibition, % at 9.66 µM | actives 13% (n = 2,300) | AID 1117263;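 active = mean inhibition of the replicates above the hit cutoff set in the primary screen, cut at about 17% in these data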;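 note: 0% = SIAE with DMSO and probe and 100% = probe without SIAE; inhibitors lower polarization as more probe stays unbound to SIAE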
Starred values were filed as active, the others as inactive; . = no result given.

SMILES | SIAE inh | GASC-1 inh | ABHD4 inh | PRMT1 FP inh | HTRA1 inhibitor | SIAE confirm
CC(=O)c1cccc(N2C(=O)CC(N3CCN(S(=O)(=O)c4ccccc4F)CC3)C2=O)c1 (stereo unspecified) | -5 | 1 | 1 | 2 | 2 | .
C=CCNC(=S)N/N=C/c1ccc(-c2cc(Cl)ccc2Cl)o1 | 2 | 4 | 5 | 0 | 0 | .
CCCc1nc2ccccc2c(C(=O)OCC(=O)NCc2ccco2)c1CC | -7 | 0 | -2 | 9 | -12 | .
CCN1/C(=C\C=C(C(C)=O)C(C)=O)Sc2ccccc21 | 5 | -2 | -2 | -47 | -3 | .
CC(=O)Nc1ccc(S(=O)(=O)Nc2nc3ccccc3nc2Nc2ccc3ccccc3c2)cc1 | -1 | 13 | 18 | 0 | 2 | .
Cc1cc(C)nc(SCc2ccc(C(=O)N/N=C/c3cccc(O)c3O)cc2)n1 | 43* | -21 | 17 | 1 | 5 | -16
CC(=O)Nc1ccc(N/C=C/C(=O)c2ccc(Cl)cc2)cc1 | 19* | 7 | 3 | -5 | 11 | 3
CCN1C[C@@H]2[C@@H]3C(=O)N(C)C(=O)[C@@H]3[C@](Cc3ccccc3)(C1=O)N2C(=O)c1ccc(C(C)(C)C)cc1 | 21* | . | 1 | 2 | -2 | 0
O=C(Cc1cccs1)NCCN1CCOCC1 | 22* | 2 | -3 | -2 | 4 | 1
Cc1cc2cc(CNC(=O)c3ccc(Br)o3)ccc2[nH]1 | 5 | -7 | 7 | 19 | 12 | .
CC(=O)c1ccc(NC(=S)Nc2cccc3ccccc23)cc1 | 32* | -3 | 14 | 3 | 8 | 1
COc1ccc(S(=O)(=O)N2CCCCCC2)cc1C(=O)N1CCN(c2ccccc2O)CC1 | 20* | -3 | 8 | 1 | -2 | 3
CCCOc1ccc(F)cc1-c1cc(C(=O)NCc2cc(OC)cc(OC)c2)[nH]n1 | -22 | . | -46 | 0 | . | .
CCCc1nc2ccccc2c(C(=O)OCC(=O)NC2CC2)c1CC | 25* | 4 | -3 | -5 | -5 | 4
C[C@@H]1CN([C@H](C)CO)C(=O)CCCn2nncc2CO[C@H]1CN(C)S(=O)(=O)c1ccc(C#N)cc1 | 8 | . | 5 | -3 | 0 | .
CC(C)(C)OC(=O)N[C@@H]1C=CC(=O)C1 | 1 | . | 0 | -1 | . | .
Cc1ccc(N(C)c2nc(N)nc(N)c2N=O)cc1 | 52* | . | 85* | 173* | . | 95*
COc1ccc2c(C(c3ccccc3O)C3CCCN3S(=O)(=O)c3ccc(C)cc3)cn(C)c2c1 (stereo unspecified) | 5 | . | -29 | 12 | . | .
CCCS(=O)(=O)NC(=O)C1(C)CCCN(C(=O)c2cc(F)ccc2C)C1 (stereo unspecified) | 1 | . | -1 | -2 | . | .
CC(=O)N1CCc2cc(S(=O)(=O)NCCC(=O)N(C)Cc3ccccc3F)ccc21 | 5 | . | -8 | -3 | . | .
CC(C)=CCC(C)(C)CNC(=O)NC1CCCCC1 | 20* | 10 | -2 | 1 | -6 | -4
O=C(CN1CCN(S(=O)(=O)c2ccc3c(c2)OCCO3)CC1)Nc1cccc(F)c1 | 19* | . | 2 | 2 | -2 | 0
Cn1cccc1-c1cc(C(=O)N/N=C/c2cc(Br)ccc2O)[nH]n1 | 24* | 15 | 2 | 0 | 22 | -6
CC(C=NNc1ccc([N+](=O)[O-])cn1)=Cc1ccccc1 | 4 | . | 1 | -2 | 3 | .
CC(C)Sc1nc(SCC(=O)O)c2c3c(sc2n1)COC(C)(C)C3 | 3 | -7 | 3 | 2 | 4 | .
Cc1nc2c(o1)CCc1ccccc1C2O (stereo unspecified) | 41* | -5 | 6 | -2 | 6 | 4
CCC[C@H]1[C@@H](NC(=O)c2cccnc2)CC[C@@]23CCCN2C(=O)CCC[C@@H]13 | 3 | . | -5 | 5 | . | .
